Experimental data as given in publication PMC4091685 (Cancer chemotherapy and pharmacology, 2014).
pEC50, pIC50: −log10 of the molar value. Where two headings read alike, the source gives them in different places.

How the values were obtained:
[1] = system: AML patient cells (bulk, CD34+, CD34+CD38−, CD34+CD38+); test: Apoptosis; format: cell-based; details: Homo sapiens, 24 h
How it was run: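 Fresh peripheral blood came from AML patients with blasts of 95% or higher. Mononuclear cells were isolated on Ficoll-Hypaque and cultured in RPMI 1640 with 10% heat-inactivated FCS, 2mM glutamine and penicillin/streptomycin, on murine MS-5 stromal cells. Cells were stained for CD45, CD34, CD38 and annexin V Cy5, with leukemic cells gated as CD45+. Flow cytometry gave % annexin V+ cells, and EC50 was derived across test compound concentrations. Representative of two patients' samples.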

[2] = system: MV4–11 human AML cell line; test: In vitro cytotoxic activity, Alamar Blue viability assay; format: cell-based
[3] = rat, in vivo
Sprague-Dawley rats [4] = details: rat, in vivo, iv
[5] = beagle, dog, in vivo
[6] = MTD following a single i.v. injection in rats; details: Sprague Dawley, rat, in vivo, iv
in vivo = details: rat
[7] = system: AML patient cells (bulk, CD34+, CD34+CD38−, CD34+CD38+); test: Viable cell count in AML patients' samples, flow cytometry; format: cell-based; details: Homo sapiens, 24 h
How it was run: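 AML patient peripheral blood (blasts 95% or higher) was Ficoll-Hypaque purified and cultured in RPMI 1640 with 10% heat-inactivated FCS, 2mM glutamine and penicillin/streptomycin, cocultured with murine MS-5 stromal cells. Leukemic cells were gated CD45+ and subdivided by CD34/CD38. Viable counts came from CountBright beads on annexin V/7-AAD-negative events by flow cytometry. EC50 was derived across test compound concentrations. Representative of two patients' samples.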

Sprague-Dawley rats [8] = test: 7-day repeat dose i.v. rat toxicology comparison study; details: MRx102 3.0 mg/kg/day or triptolide 0.3 mg/kg/day i.v.
[9] = as above; details: both, Sprague-Dawley, rat, in vivo, iv
[10] = female, Sprague Dawley, iv, 0.05 mg/kg/day
[11] = female, Sprague Dawley, iv, 0.15 mg/kg/day
[12] = female, Sprague-Dawley, iv, 3 mg/kg/day
[13] = male, Sprague Dawley, iv, 0.05 mg/kg/day
[14] = male, Sprague Dawley, iv, 0.15 mg/kg/day
[15] = male, Sprague Dawley, iv, 0.3 mg/kg/day
[16] = male, Sprague Dawley, iv, 0.5 mg/kg/day
[17] = male, Sprague Dawley, iv, 1.5 mg/kg/day
[18] = male, Sprague Dawley, iv, 3 mg/kg/day
[19] = male, Sprague-Dawley, iv, 1.5 mg/kg/day
[20] = male, Sprague-Dawley, iv, 3 mg/kg/day
[21] = female, Sprague Dawley, iv, 0.3 mg/kg/day

Compound CC(C)[C@]12O[C@H]1[C@@H]1O[C@]13[C@]1(O[C@H]1C[C@H]1C4=C(CC[C@@]13C)C(=O)OC4)[C@@H]2O [Triptolide] has a pEC50 ([1]; read-out: EC50 - Annexin V +, 24 h, + MS-5, Bulk) of 8.63, a pEC50 ([1]; read-out: EC50 - Annexin V +, 24 h, + MS-5, CD34+) of 8.63 and a pEC50 ([1]; read-out: EC50 - Annexin V +, 24 h, + MS-5, CD34+38+) of 8.64. It also gave a pEC50 ([1]; read-out: EC50 - Annexin V +, 24 h, + MS-5, CD34+38−) of 8.63, a pEC50 ([1]; read-out: EC50 - Annexin V +, 24 h, Alone, Bulk) of 8.67 and a pEC50 ([1]; read-out: EC50 - Annexin V +, 24 h, Alone, CD34+) of 8.67. It also gave a pEC50 ([1]; read-out: EC50 - Annexin V +, 24 h, Alone, CD34+38+) of 8.68, a pEC50 ([1]; read-out: EC50 - Annexin V +, 24 h, Alone, CD34+38−) of 8.67 and a pIC50 ([2]; MV4-11, 24 h) of 7.62. The pIC50 ([2]; MV4-11, 48 h) was 8.14, the pIC50 ([2]; MV4-11, 72 h) was 8.25 and the “T1/2,e of triptolide after MRx102 injection relative to after triptolide” value ([3]; Sprague-Dawley) was “over 7 fold”. For the same compound, the “T1/2,e range” value ([3]; Sprague-Dawley) was 51 to 222 min, the “AUC0-inf Median” value ([3]; both, Sprague Dawley, iv) was 29.69 ng·h/mL and the “Cmax Median” value ([3]; both, Sprague Dawley, iv) was 23.8 ng/mL. The “Cmax range” value ([3]; both, Sprague Dawley, iv) was 7.83 to 41.1 ng/mL, the “T1/2,e Median” value ([3]; both, Sprague Dawley, iv) was 96 min and the “T1/2,e range” value ([3]; both, Sprague Dawley, iv) was 51 to 786 min. The AUC0-inf [3, 10] was 8.14 ng·h/mL, the Cl [3, 10] was 6.1 L/h and the Cmax [3, 10] was 11.0 ng/mL. The Vz [3, 10] was 2.2 L, the AUC0-inf [3, 11] was 36.82 ng·h/mL and the Cl [3, 11] was 4.1 L/h. For the same compound, the Cmax [3, 11] was 48.6 ng/mL, the Vz [3, 11] was 1.3 L and the Cmax range ([3]; female, Sprague-Dawley, iv, 3 mg/kg) was 11.8 to 41.1 ng/mL. For the same compound, the Cmax [3, 12] was 41.1 ng/mL, the Tmax [3, 12] was 60 min and the “T1/2,e” value [3, 13] was 10.2 min. For the same compound, the Vz [3, 13] was 0.2 L, the AUC0-inf [3, 14] was 37.95 ng·h/mL and the C0 [3, 14] was 130 ng/mL. For the same compound, the Cl [3, 14] was 4.0 L/h, the Cmax [3, 14] was 49.7 ng/mL and the “T1/2,e” value [3, 14] was 12.6 min. For the same compound, the Vz [3, 14] was 1.2 L, the AUC0-inf [3, 15] was 75.92 ng·h/mL and the C0 [3, 15] was 273 ng/mL. For the same compound, the Cl [3, 15] was 4.0 L/h, the “T1/2,e” value [3, 15] was 14.4 min and the AUC0-inf [3, 16] was 15.97 ng·h/mL. For the same compound, the “T1/2,e” value [3, 16] was 51 min, the AUC0-inf [3, 17] was 164.8 ng·h/mL and the Cmax [3, 17] was 9.17 ng/mL. The “T1/2,e” value [3, 17] was 786 min, the Tmax [3, 17] was 30 min and the AUC0-inf [3, 18] was 66.12 ng·h/mL. The Cmax [3, 18] was 16.0 ng/mL, the “T1/2,e” value [3, 18] was 222 min and the AUC0-inf [3, 19] was 12.66 ng·h/mL. For the same compound, the Cmax [3, 19] was 7.83 ng/mL, the “T1/2,e” value [3, 19] was 66 min and the Cmax range ([3]; male, Sprague-Dawley, iv, 3 mg/kg) was 7.83 to 32.5 ng/mL. For the same compound, the AUC0-inf [3, 20] was 269.69 ng·h/mL, the Cmax [3, 20] was 17.7 ng/mL and the “T1/2,e” value [3, 20] was 84 min. The accumulation index [3] was “less than unity”, the “histopathology, females” value (Sprague-Dawley rats [4]) was “no microscopic effect” and the “histopathology, males” value (Sprague-Dawley rats [4]) was “intraluminal cellular debris in the epididymis”. The reticulocytes (Sprague-Dawley rats [4]) was “decreased reticulocytes”, the “AUC0–24hr Median” value ([5]; iv) was 34.83 ng·h/mL and the “AUC0–24hr Range” value ([5]; iv) was 1.50 to 212.0 ng·h/mL. The “Cmax Median” value ([5]; iv) was 3.44 ng/mL, the “Cmax range” value ([5]; iv) was 2.0 to 49.0 ng/mL and the Cmax range ([5]; female) was 2.0 to 21.1 ng/mL. For the same compound, the Cmax range ([5]; male) was 2.22 to 49.0 ng/mL, the “AUC0–24hr” value ([5]; male, iv, 0.1 mg/kg/day) was 25.53 ng·h/mL and the Cmax ([5]; male, iv, 0.1 mg/kg/day) was 2.22 ng/mL. The Tmax ([5]; male, iv, 0.1 mg/kg/day) was 120 min, the MTD ([6]; female) was 0.317 mg/kg and the MTD ([6]; male) was 0.63 mg/kg. For the same compound, the clearance (in vivo; Sprague-Dawley, Cl range) was 15.5 to 102 mL/min, the Vd (in vivo; Sprague-Dawley, Vz range) was 0.2 to 2.2 L and the AUC0-inf (in vivo; both, Sprague Dawley, iv, AUC0-inf Median) was 51.4 ng·h/mL. The Cmax (in vivo; both, Sprague Dawley, iv, Cmax Median) was 59 ng/mL, the Cmax (in vivo; both, Sprague Dawley, iv, Cmax Range) was 11 to 189 ng/mL and the half-life (in vivo; both, Sprague Dawley, iv, T1/2,e Median) was 13.2 min. For the same compound, the half-life (in vivo; both, Sprague Dawley, iv, T1/2,e Range) was 9 to 23.4 min, the Tmax (in vivo; [10]) was 15 min and the AUC0-inf (in vivo; female, Sprague Dawley, iv, 0.05 mg/kg/day, AUC0-inf) was 12.5 ng·h/mL. For the same compound, the clearance (in vivo; female, Sprague Dawley, iv, 0.05 mg/kg/day, Cl) was 66.7 mL/min, the Cmax (in vivo; female, Sprague Dawley, iv, 0.05 mg/kg/day, Cmax) was 15.4 ng/mL and the half-life (in vivo; female, Sprague Dawley, iv, 0.05 mg/kg/day, T1/2,e) was 15 min. It also gave a Vd (in vivo; female, Sprague Dawley, iv, 0.05 mg/kg/day, Vz) of 1.4 L, a Tmax (in vivo; [11]) of 15 min and an AUC0-inf (in vivo; female, Sprague Dawley, iv, 0.15 mg/kg/day, AUC0-inf) of 72.1 ng·h/mL. It also gave a clearance (in vivo; female, Sprague Dawley, iv, 0.15 mg/kg/day, Cl) of 35 mL/min, a Cmax (in vivo; female, Sprague Dawley, iv, 0.15 mg/kg/day, Cmax) of 74.6 ng/mL and a half-life (in vivo; female, Sprague Dawley, iv, 0.15 mg/kg/day, T1/2,e) of 19.8 min. For the same compound, the Vd (in vivo; female, Sprague Dawley, iv, 0.15 mg/kg/day, Vz) was 1 L, the Tmax (in vivo; [21]) was 15 min and the AUC0-inf (in vivo; female, Sprague Dawley, iv, 0.3 mg/kg/day, AUC0-inf) was 162 ng·h/mL. For the same compound, the C0 (in vivo; [21]) was 436 ng/mL, the clearance (in vivo; female, Sprague Dawley, iv, 0.3 mg/kg/day, Cl) was 31.7 mL/min and the Cmax (in vivo; female, Sprague Dawley, iv, 0.3 mg/kg/day, Cmax) was 189 ng/mL. The half-life (in vivo; female, Sprague Dawley, iv, 0.3 mg/kg/day, T1/2,e) was 23.4 min, the Vd (in vivo; female, Sprague Dawley, iv, 0.3 mg/kg/day, Vz) was 1 L and the Cmax (in vivo; female, Sprague-Dawley, iv, 0.3 mg/kg, Cmax range) was 11 to 189 ng/mL. The Tmax (in vivo; [13]) was 15 min, the half-life (in vivo; male, Sprague Dawley, iv, 0.05 mg/kg/day, T1/2,e) was 9 min and the Tmax (in vivo; [14]) was 15 min. For the same compound, the C0 (in vivo; [14]) was 234 ng/mL, the clearance (in vivo; male, Sprague Dawley, iv, 0.15 mg/kg/day, Cl) was 48.3 mL/min and the Cmax (in vivo; male, Sprague Dawley, iv, 0.15 mg/kg/day, Cmax) was 59 ng/mL. For the same compound, the half-life (in vivo; male, Sprague Dawley, iv, 0.15 mg/kg/day, T1/2,e) was 11.4 min, the Vd (in vivo; male, Sprague Dawley, iv, 0.15 mg/kg/day, Vz) was 0.8 L and the Tmax (in vivo; [15]) was 15 min. The AUC0-inf (in vivo; male, Sprague Dawley, iv, 0.3 mg/kg/day, AUC0-inf) was 101 ng·h/mL, the C0 (in vivo; [15]) was 383 ng/mL and the clearance (in vivo; male, Sprague Dawley, iv, 0.3 mg/kg/day, Cl) was 50 mL/min. It also gave a Cmax (in vivo; male, Sprague Dawley, iv, 0.3 mg/kg/day, Cmax) of 130 ng/mL, a half-life (in vivo; male, Sprague Dawley, iv, 0.3 mg/kg/day, T1/2,e) of 10.8 min and a Vd (in vivo; male, Sprague Dawley, iv, 0.3 mg/kg/day, Vz) of 0.8 L. For the same compound, the Cmax (in vivo; male, Sprague-Dawley, iv, 0.3 mg/kg, Cmax range) was 18.2 to 130 ng/mL, the pEC50 ([7]; read-out: EC50 -Cell Count, 24 h, + MS-5, Bulk) was 8.63 and the pEC50 ([7]; read-out: EC50 -Cell Count, 24 h, + MS-5, CD34+) was 8.62. The pEC50 ([7]; read-out: EC50 -Cell Count, 24 h, + MS-5, CD34+38+) was 8.58, the pEC50 ([7]; read-out: EC50 -Cell Count, 24 h, + MS-5, CD34+38−) was 8.64 and the pEC50 ([7]; read-out: EC50 -Cell Count, 24 h, Alone, Bulk) was 8.66. For the same compound, the pEC50 ([7]; read-out: EC50 -Cell Count, 24 h, Alone, CD34+) was 8.67, the pEC50 ([7]; read-out: EC50 -Cell Count, 24 h, Alone, CD34+38+) was 8.67 and the pEC50 ([7]; read-out: EC50 -Cell Count, 24 h, Alone, CD34+38−) was 8.67. For the same compound, the “survival of high-dose females” value (Sprague-Dawley rats [8]) was “euthanized prior to Day 7” and the NOAEL at 7 days [9] was 0.05 to 0.15 mg/kg.
